# Published values of several laboratories.
# Protocols differ between the studies behind these lines.
# Cell line: MDA-MB-231
# Observed: cell growth or viability
Structure (SMILES),test,conditions,endpoint,result
COc1ccc(CNC[C@](O)(COCc2ccc(OC)cc2)[C@@H]2CC[C@@H](C)C[C@H]2OCc2ccc(OC)cc2)cc1,MTT,"10 µM, 72 h",inhibition,96.8%
CCNCCCn1c2c(c3cc(OC)c(OC)cc3c1=O)C(=O)c1cc3c(nc1-2)OCO3,MTS,72 h,IC50,0.476 µM
C[C@@H]1CC[C@@H]([C@@](O)(CNCc2ccccc2)COCc2ccc(F)cc2)[C@H](OCc2ccc(F)cc2)C1,MTT,"10 µM, 72 h",inhibition,97.9%
CC(=NNC(=O)COc1ccc2c(C)c(Cc3ccccc3)c(=O)oc2c1C)c1ccc(Br)cc1,MTT,250 µg/mL,viability,22.8%
COc1ccc(CNC[C@@](C)(O)[C@@H]2CC[C@@H](C)C[C@H]2OCc2ccccc2)cc1,MTT,"30 µM, 72 h",inhibition,83.5%
C=CCNC(=S)NNC(=O)COc1ccc2c(C)c(CC)c(=O)oc2c1C,MTT,250 µg/mL,viability,5.87%
C[C@@H]1CC[C@@H]([C@](C)(O)CNCc2cccc(F)c2)[C@H](OCc2ccccc2)C1,MTT,"10 µM, 72 h",inhibition,41.5%
O=C(C=Cc1ccc(F)cc1)Nc1cc(-c2ccnc(N3CCC(O)CC3)c2)ccn1,MTT,5 µM,inhibition,72.3%
O=C(NO)c1ccc(CNc2ccc(NC3=C(Cl)C(=O)c4cccnc4C3=O)cc2)cc1-c1ccccc1,MTT,48 h,IC50,2.5 µM
CCNC(=S)NNC(=O)COc1ccc2c(C)c(CC)c(=O)oc2c1C,MTT,500 µg/mL,viability,9.96%
C=C(COCc1ccc(F)cc1)[C@@H]1CC[C@@H](C)C[C@H]1OCc1ccc(F)cc1,MTT,"30 µM, 72 h",inhibition,25%
CC(C)CS(=O)(=O)NCc1cccc(-c2ccc3c(NC(=O)CC4CC4)n[nH]c3c2)c1,ATP luminescence,48 h,IC50,60 µM
C[C@@H]1CC[C@@H]([C@@](O)(CNCc2cccc3ccccc23)COCc2ccccc2)[C@H](OCc2ccccc2)C1,MTT,"10 µM, 72 h",inhibition,83%
Cc1cccc(/C=C/C(=O)Nc2cc(-c3ccnc(N4CCOCC4)c3)ccn2)c1,MTT,5 µM,inhibition,79.3%
Cc1c(Cc2ccccc2)c(=O)oc2c(C)c(OCC(=O)NN=Cc3ccc([N+](=O)[O-])cc3)ccc12,MTT,125 µg/mL,viability,23.7%
Cc1cccc(/C=C/C(=O)Nc2cccc(-c3ccnc(N4CCC(CO)CC4)c3)c2)c1,MTT,5 µM,inhibition,76.4%
Cc1c(Cc2ccccc2)c(=O)oc2c(C)c(OCC(=O)NN=Cc3ccc(Cl)cc3)ccc12,MTT,1000 µg/mL,viability,17.1%
Cc1cccc(/C=C/C(=O)Nc2cc(-c3ccnc(N4CCC(O)CC4)c3)ccn2)c1,MTT,5 µM,inhibition,75.6%
CCc1c(C)c2ccc(OCc3nnc(S)n3N)c(C)c2oc1=O,MTT,62.5 µg/mL,viability,69.4%
C=CC(=O)c1cccnc1Nc1cc(C(F)(F)F)ccc1OC,SRB,48 h,GI50,10.5 µM
